Source: PubChem (several laboratories)
Exocytosis inh: lytic granule exocytosis inhibition | TALL-104 LAMP-1 surface exposure, flow cytometry; cells stimulated with thapsigargin and PMA | inhibition, % at 10 µM | 360,000 compounds, 0.66% hits | AID 651702;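 active = inhibition above about 55%, limit read from the data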
MC4R barr agon: agonists of human melanocortin 4 receptor (MC4R) beta-arrestin | 360,000 compounds, 0.98% hits | AID 540308 | activation, % at 8.9 µM | P32245 | U2OS MC4R beta-arrestin complementation, luminescence; percent of melanotan II response, DMSO zero;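 active = activation above a per-plate cutoff, the mean activation of sample wells on that plate plus 3 SD, cut at about 8% in these data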
NTR1 agonist: activates human neurotensin receptor 1; P30989; NTR1-U2OS beta-arrestin-GFP spot imaging, agonist mode; activation, % at 20 µM; 330,000 compounds, 0.17% hits;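 active = activation at or above 40% of the spot to cytoplasm intensity ratio, with at least 20 cells analyzed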;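 also: 0% = DMSO without peptide and 100% = 100 nM NTR1 peptide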
Bfl-1 A1 inh: inhibitors of the anti-apoptotic protein A1, read as caspase activation. MEF A1-2A-BIM cells, Caspase-Glo 3/7 luminescence, 3 h; percent of clofoctol response, vehicle zero. caspase activation, % (test concentration not listed). 330,000 compounds, 0.066% hits;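 active = over half of replicate activation scores above 10%, or exactly half above 10 with the replicate mean above 10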
HGIII-sPLA2 inh: Inhibits HGIII-sPLA2 liposome hydrolysis, primary screen. Q9NZ20. inhibition, % at 12.2 µM. QFRET BODIPY PC-A2 liposome hydrolysis, fluorescence. 370,000 compounds, 0.56% hits. AID 743126;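 active = inhibition above mean plus 3 SD of compounds lying within the high and low control bounds, cut at about 19% in these data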;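 also: 0% = median of test compound wells and 100% = no enzyme DMSO wells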
Target sequence (Q9NZ20 whole entry, looked up): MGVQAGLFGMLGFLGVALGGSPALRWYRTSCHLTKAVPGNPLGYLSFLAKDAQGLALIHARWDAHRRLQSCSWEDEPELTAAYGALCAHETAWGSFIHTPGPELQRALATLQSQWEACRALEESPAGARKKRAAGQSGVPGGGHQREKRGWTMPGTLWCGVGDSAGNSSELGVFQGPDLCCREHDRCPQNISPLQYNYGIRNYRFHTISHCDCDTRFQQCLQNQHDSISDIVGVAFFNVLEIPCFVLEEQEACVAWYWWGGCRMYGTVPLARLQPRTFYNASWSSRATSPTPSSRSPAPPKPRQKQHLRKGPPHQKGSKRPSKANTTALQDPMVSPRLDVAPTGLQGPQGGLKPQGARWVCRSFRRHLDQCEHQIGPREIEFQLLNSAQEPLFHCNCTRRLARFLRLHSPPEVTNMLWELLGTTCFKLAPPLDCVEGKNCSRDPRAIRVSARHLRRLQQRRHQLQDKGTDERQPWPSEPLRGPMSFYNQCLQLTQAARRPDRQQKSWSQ
MC4R antag cAMP: antagonists of human melanocortin 4 receptor (MC4R). P32245. MC4R-expressing cells, MTII-stimulated cAMP, LANCE TR-FRET. inhibition, % at 6.5 µM. 360,000 compounds, 0.48% hits;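 active = inhibition above its plate's cutoff, the mean of tested wells on that plate plus 3 SD, cut at about 29% in these data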;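 also: 0% = Melanotan II alone and 100% = Melanotan II plus saturating MCL0020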
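Assay system: U2OS-MC4R stable cell line; Also added: Melanotan II; Technique: Eu-cAMP/anti-cAMP TR-FRET, emission 671 nm; Times: 30-min compound, 1-h challenge, 1-h detection, room temperature.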
sPLA2 confirm: human GIII-sPLA2 inhibition, confirmation; shares compounds with HGIII-sPLA2 inh; recombinant hGIII-sPLA2, BODIPY PC-A2 QFRET fluorescence; inhibition, % at 12.2 µM; 2,000 compounds, 34% hits;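 active = mean inhibition across triplicates above the hit cutoff set in the earlier primary screen, cut at about 19% in these data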;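 also: 0% = enzyme with DMSO and 100% = DMSO wells lacking enzyme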
535nm interf: counter-screen for HGIII-sPLA2 inhibitors: 535nm fluorescence interference. shares compounds with HGIII-sPLA2 inh. BODIPY FL product fluorescence interference, QFRET. inhibition, % at 12.2 µM. 2,000 compounds, 8.5% hits. AID 743282;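 active = average inhibition above the solvent-only control mean plus 3 SD, cut at about 6% in these data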;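 also: 0% = DMSO with substrate plus product and 100% = DMSO with substrate alone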
BODIPY interf DR: 535nm optical interference dose response, HGIII-sPLA2 counter-screen; shares compounds with HGIII-sPLA2 inh; BODIPY FL product fluorescence interference, cell-free; IC50, µM; 240 tested, under 10 active; AID 743455;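 active = IC50 at or below 10 µM; inactive = IC50 above 10 µM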
Active calls of the source: *; ? = inconclusive; · = not tested or not shown. Compounds with a hit are over-represented: about 2.5% of the library has one in this group of screens.

SMILES	Exocytosis inh	MC4R barr agon	NTR1 agonist	Bfl-1 A1 inh	HGIII-sPLA2 inh	MC4R antag cAMP	sPLA2 confirm	535nm interf	others
S=c1[nH]nc(-c2ccc(Cl)cc2)n1/N=C/C=C/c1ccco1	-4	0	0	-1	25*	4	30*	3
O=C(NNC(=S)Nc1ccc(F)cc1)C1[C@H]2CCCC[C@@H]12 (stereo partly specified)	9	1	0	-2	25*	23	22*	3
CC(=NNC(=S)Nc1cccc(Cl)c1)c1ccccn1	-1	-2	·	·	20*	-3	38*	4
COc1cc([N+](=O)[O-])ccc1N	1	1	-2	1	28*	-6	2	-4
Cc1ccc(CNC(=O)CNS(=O)(=O)c2ccc(Br)s2)cc1	-11	0	2	0	-25	8	·	·
COC(=O)c1cc(Cl)ccc1NCC(N)c1ccccc1 (stereo unspecified)	5	·	·	·	20*	·	9	-15
COc1ccc(NC(=S)N2CCN(c3ccc4c(c3)C3CCN(C(=O)OCc5ccccc5)C4C3)CC2)c(OC)c1 (stereo unspecified)	-6	·	·	·	25*	·	5	-22
O=[N+]([O-])c1cc([N+](=O)[O-])c2c(=Nc3ccccc3)n(-c3ccccc3)n(O)c2c1	9	-3	13	0	35*	9	56*	19*
FC(F)Sc1nc2ccccc2[nH]1	4	-2	-1	1	25*	-5	15	-3
O=C(Nc1c(-c2ccc(F)c(F)c2)nc2ncccn12)C1CC1	·	·	·	·	2	·	·	·
C=CCN1C/C(=C/c2ccccc2)N2C(=O)CC(c3ccccc3)N=C12 (stereo unspecified)	·	·	·	·	5	·	·	·
CC1(C)CC2C1CCC1(O)CC2(C)CCC1N(O)c1ccc(C(=O)NCCO)cn1 (stereo unspecified)	-1	-1	0	-1	21*	5	24*	-7
CCC(C)NC(=S)N(CCc1ccccc1)Cc1cc2cc(OC)c(OC)cc2[nH]c1=O (stereo unspecified)	0	0	1	0	20*	15	20*	-16
COC(=O)c1cc(S(=O)(=O)N2CCN(c3ccc(C(C)=O)cc3)CC2)c[nH]1	5	-1	0	0	-3	3	·	·
Cc1cc(C)n2nc(N)c(N=Nc3ccccc3)c2n1	-8	-2	2	-2	-1	-25	·	·
COc1cc(OC)c2c(=O)c3c(C(=O)O)c(O)ccc3oc2c1	·	·	·	·	-4	·	·	·
O=C(N/N=C/c1ccc(O)c(O)c1O)/C(=C/c1ccc([N+](=O)[O-])cc1)NC(=O)c1ccccc1	-2	-2	3	0	25*	1	29*	6.1*
CSC1=NCCCN1C(=O)c1c(-c2ccccc2Cl)noc1C	-3	3	0	1	22*	-2	-2	-6
COC(=O)[C@H](C)NC(=O)[C@@H]1CC=C[C@@H]2CCN(CCc3ccccc3)C(=O)[C@@H]21	·	·	·	·	-1	·	·	·
CNC(=O)/C(C#N)=C/c1cn(CC(=O)NCc2ccco2)c2ccccc12	0	-1	-1	1	-2	-3	·	·
CC(C)C(N)c1csc(Nc2nncc3ccccc23)n1 (stereo unspecified)	-4	1	·	·	20*	6	6	-16
C[C@@H]1CN([C@H](C)CO)S(=O)(=O)c2ccc(C3=CCCCC3)cc2O[C@H]1CN(C)C(=O)Cc1cccnc1	-2	3	·	·	-17	7	·	·
COc1ccc(Cl)cc1NS(=O)(=O)c1cccc(C(=O)NCCCN2CCCC2=O)c1	3	-1	1	1	4	4	·	·
CSCCC(NC(=O)COc1ccccc1)C(=O)N(C)CC(=O)Nc1c(C)cccc1C (stereo unspecified)	7	-1	-1	0	21*	-1	1	-17
COC(=O)c1cc2c(c3c4ccccc4n(S(=O)(=O)c4ccc(OC)cc4)c13)C(=O)N(Cc1ccccc1OC)C2	·	·	·	·	2	·	·	·
SMILES	Exocytosis inh	MC4R barr agon	NTR1 agonist	Bfl-1 A1 inh	HGIII-sPLA2 inh	MC4R antag cAMP	sPLA2 confirm	535nm interf	others
O=S(=O)(c1ccc(-c2n[nH]c(=S)o2)cc1)N1CCCCC1	-12	-2	4	0	12	1	·	·
Cn1c(Cn2c3ccccc3c3ccccc32)n[nH]c1=S	-1	-2	1	0	7	-1	·	·
c1ccc(C2(CN3CCNC[C@H]3Cc3cccc4ccccc34)CC2)cc1	-6	-1	15	-1	23*	-2	6	-40
CS(=O)(=O)c1ccc(-n2c(=O)n(Cc3ccccc3)c(=O)c3[nH]cnc32)cc1	-13	-1	-1	0	-3	4	·	·
C=C(C)COc1ccc(-c2ncnc(C(F)(F)F)c2-c2ccc(OC)cc2)c(O)c1	32	1	5	0	-24	20	·	·
COc1cccc(OCC(C)CN2CCC(C(O)(c3ccccc3)c3ccccc3)CC2)c1 (stereo unspecified)	·	·	·	·	-17	·	·	·
CC1=NN(c2ccccc2)C(=O)/C1=C/C=C/c1ccccc1	?	-2	26	1	23*	-7	46*	11*
O=C1CC[C@@H]2CC3(C[C@@H]4CCN1[C@H]24)Nc1cc(Cl)ccc1NC3=NC1CCCCC1 (stereo partly specified)	44	0	·	·	2	9	·	·
O=C(O)CNS(=O)(=O)Cc1ccccc1	-1	1	0	-1	20*	-9	5	-6
Oc1ccccc1/C=N/Nc1ncc(Br)cn1	0	-3	·	-4	29*	-6	16	32*
Cc1cc(C(=O)O)c(CSc2ncn[nH]2)o1	2	-1	1	0	21*	6	0	-5
Cc1cccc(OCCCN2CCC(C(O)(c3ccccc3)c3ccccc3)CC2)c1	·	·	·	·	-10	·	·	·
CC(O)(c1ccccc1)C(C(c1ccccc1)N1CCOCC1)N1CCOCC1 (stereo unspecified)	0	-2	·	·	-1	3	·	·
Cc1ccc(-n2c(SCC(=O)Nc3ccc(OCc4ccccc4)cc3)nnc2-c2ccccc2)cc1	·	·	·	·	0	·	·	·
O=C(NC(=S)Nc1ccc(CN2CCOCC2)cc1)c1cccc([N+](=O)[O-])c1	1	1	3	2	19*	-6	3	-6
CC(=O)c1cc(-c2cccc(C(C)C)c2)c(=O)n2c1CCC2	·	·	·	·	-4	·	·	·
COC(=O)[C@]12C[C@H](CC(=O)N3CCC(c4ccccc4)CC3)C(=O)N(CCC3=CCCCC3)C1=C[C@H](C(C)C)O[C@@H]2C1CC1	·	·	·	·	-4	·	·	·
CCCn1nnc(NC(=O)c2ccc(OCC)c(Cl)c2)n1	-3	1	1	0	24*	-6	-2	-7
